Assay results: paper PMC3967098 (Journal of medicinal chemistry, 2008)
Read-outs that look alike come from different tables or passages of the source.

Columns and labels:
c-myc quadruplex = test: SPR equilibrium binding, c-myc quadruplex; design: species or system human; conditions: for SPR Ligand KA for a single-site fit, c-myc: strong binding site, 25°C
In short: (§1)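 5′-Biotinylated quadruplex oligonucleotides were captured on a streptavidin chip to 350-400 RU, with a blank reference flow cell. Runs used 10mM HEPES, 100mM KCl, 3mM EDTA and P20 surfactant (pH 7.3) at 25°C. Ligand (1nM–10µM) was injected at 50µl/min for 5–10 min to steady state, then buffer for 10 min. The surface was regenerated with 10mM glycine pH 2.0, and KA came from nonlinear least-squares fitting.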

c-kit1 quadruplex = test: SPR equilibrium binding, c-kit1 quadruplex; design: species or system human; conditions: strong binding site; 25°C
In short: as §1

[1] = test system: hTel quadruplex (human telomere); test: SPR equilibrium binding, hTel quadruplex; conditions: strong binding site; 25°C, HEPES 100mM KCl pH 7.3
In short: as §1

MCF7 cells [2] = test: Long-term; type: cell-based, human; conditions: 1 week MCF7
In short: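 MCF7 cells (1×10^5 seeded, supplemented DMEM, 37 °C, 5% CO2) were exposed for 1 week to two sub-cytotoxic ligand concentrations, re-dosed twice weekly, alongside a media-only control. Cells were counted by haemocytometer, and population doublings were calculated as n = (log Pn – log P0)/log2, where P0 is the seeding density. Values are reported ± sd.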

c-kit2 quadruplex = test: SPR equilibrium binding, c-kit2 quadruplex; design: species or system human; conditions: strong binding site; 25°C
In short: as §1

[3] = test system: FRET-tagged duplex DNA sequence; test: FRET melting assay, duplex DNA; type: binding
MCF7 cells [4] = test: Assessment of chromosomal end-end fusions; type: cell-based, human; conditions: 1 week, data not shown
[5] = test system: hTel quadruplex (human telomere); conditions: strong binding site; cited from earlier work
[6] = test system: A549 non-small cell lung carcinoma cell line; conditions: read-out: SRB IC50, A549; cited from earlier work
[7] = test system: MCF7 breast adenocarcinoma cell line; conditions: read-out: SRB IC50, MCF7; cited from earlier work
DNA hairpin duplex = conditions: cited from earlier work

For O=C(CN1CCCC1)Nc1ccc(NC(=O)c2cccc(NC(=O)Nc3cccc(C(=O)Nc4ccc(NC(=O)CN5CCCC5)cc4)c3)c2)cc1 [9a, 1,3-bis(3-(4-(2-(pyrrolidin-1-yl)acetamido)phenylcarbamoyl)phenyl)urea], the “selectivity for the c-myc quadruplex (SPR)” value (c-myc quadruplex; relative to the other quadruplexes) was about 3 fold, the “SPR Ligand KA for a single-site fit, c-myc” value (“SPR Ligand KA … c-myc” for short) (c-myc quadruplex) was 1.4e+07 M⁻¹ and the “SPR Ligand KA for a single-site fit, c-kit1” value (“SPR Ligand KA … c-kit1” below) (c-kit1 quadruplex) was 2.1e+06 M⁻¹. The “SPR Ligand KA for a single-site fit, hTel” value (“SPR Ligand KA … hTel” below) [1] was 1.4e+06 M⁻¹, the “PD (population doublings)” value (MCF7 cells [2]; 5.00 μM) was 3.79 ± 0.12 and the “PD (population doublings)” value (MCF7 cells [2]; 10.00 μM) was 3.00 ± 0.38. For the same compound, the “SPR Ligand KA for a single-site fit, c-kit2” value (“SPR Ligand KA … c-kit2” below) (c-kit2 quadruplex) was 5.1e+06 M⁻¹ and the “FRET ΔTm at a 1μM ligand concentration, Duplex” value (“FRET ΔTm” below) [3] was 0.0 ± 0.6 °C.

In the case of O=C(CCN1CCCC1)Nc1ccc(NC(=O)c2cccc(NC(=O)Nc3cccc(C(=O)Nc4ccc(NC(=O)CCN5CCCC5)cc4)c3)c2)cc1 [9b, 1,3-bis(3-(4-(3-(pyrrolidin-1-yl)propanamido)phenylcarbamoyl)phenyl)urea], the “SPR Ligand KA … c-myc” value (c-myc quadruplex) is reported as 2.1e+06 M⁻¹, the “SPR Ligand KA … c-kit1” value (c-kit1 quadruplex) is reported as 1.4e+06 M⁻¹ and the “SPR Ligand KA … hTel” value [1] is reported as 1.1e+06 M⁻¹. For the same compound, the “PD (population doublings)” value (MCF7 cells [2]; 1.00 μM) was 4.53 ± 0.07, the “PD (population doublings)” value (MCF7 cells [2]; 1.75 μM) was 4.50 ± 0.03 and the “PD (population doublings)” value (MCF7 cells [2]; 2.25 μM) was 2.73 ± 0.20. The “SPR Ligand KA … c-kit2” value (c-kit2 quadruplex) was 5e+06 M⁻¹ and the “chromosomal end-end fusions relative to an untreated control” value (MCF7 cells [4]) was “did not show significant changes”.

In the case of O=C(CCCN1CCCC1)Nc1ccc(NC(=O)c2cccc(NC(=O)Nc3cccc(C(=O)Nc4ccc(NC(=O)CCCN5CCCC5)cc4)c3)c2)cc1 [9c, 1,3-bis(3-(4-(4-(pyrrolidin-1-yl)butanamido)phenylcarbamoyl)phenyl)urea], the “SPR Ligand KA … c-myc” value (c-myc quadruplex) is reported as 900000 M⁻¹, the “SPR Ligand KA … c-kit1” value (c-kit1 quadruplex) is reported as 400000 M⁻¹ and the “SPR Ligand KA … hTel” value [1] is reported as 400000 M⁻¹. For the same compound, the “PD (population doublings)” value (MCF7 cells [2]; 3.50 μM) was 3.94 ± 0.24, the “PD (population doublings)” value (MCF7 cells [2]; 7.00 μM) was 3.35 ± 0.03 and the “SPR Ligand KA … c-kit2” value (c-kit2 quadruplex) was 3.1e+06 M⁻¹. The “FRET ΔTm” value [3] was 0.0 ± 0.6 °C.

With O=C(CCCN1CCCC1)Nc1cccc(NC(=O)c2cccc(NC(=O)Nc3cccc(C(=O)Nc4cccc(NC(=O)CCCN5CCCC5)c4)c3)c2)c1 [9f, 1,3-bis(3-(3-(4-(pyrrolidin-1-yl)butanamido)phenylcarbamoyl)phenyl)urea] the “FRET ΔTm” value [3] was 0.0 ± 0.3 °C.

In the case of O=C(CCN1CCCCC1)Nc1ccc(NC(=O)c2cccc(NC(=O)Nc3cccc(C(=O)Nc4ccc(NC(=O)CCN5CCCCC5)cc4)c3)c2)cc1 [9h, 1,3-bis(3-(4-(3-(piperidin-1-yl)propanamido)phenylcarbamoyl)phenyl)urea], the “PD (population doublings)” value (MCF7 cells [2]; 2.00 μM) is reported as 3.66 ± 0.00 and the “PD (population doublings)” value (MCF7 cells [2]; 3.50 μM) is reported as 3.46 ± 0.34.

With O=C(CCN1CCCC1)Nc1cccc(NC(=O)c2ccc(NC(=O)Nc3ccc(C(=O)Nc4cccc(NC(=O)CCN5CCCC5)c4)cc3)cc2)c1 [10e, 1,3-bis(4-(3-(3-(pyrrolidin-1-yl)propanamido)phenylcarbamoyl)phenyl)urea] the “PD (population doublings)” value (MCF7 cells [2]; 1.00 μM) was 3.40 ± 0.26 and the “PD (population doublings)” value (MCF7 cells [2]; 2.00 μM) was 1.81 ± 0.10.

In the case of CN(C)c1ccc(Nc2c3ccc(NC(=O)CCN4CCCC4)cc3nc3cc(NC(=O)CCN4CCCC4)ccc23)cc1 [BRACO-19, 3,6-bis(3-pyrrolidin-1-ylpropionamido)-9-(4-dimethylaminophenylamino) acridine], the “SPR Ligand KA … hTel” value [5] is listed as 3.1e+07 M⁻¹, the IC50 [6] is listed as 2.4 µM and the IC50 [7] is listed as 2.5 µM. The “SPR KA, Duplex” value (DNA hairpin duplex) was 500000 M⁻¹.
